# Laboratory results as given in ChEMBL document CHEMBL4715736, “Identification of anticancer agents based on the thieno[2,3-b]pyridine and 1H-pyrazole molecular scaffolds” (2016).
# How the values were obtained:
# Assay type in all cases: functional
# HOP-92 = test: Growth inhibition of human HOP-92 cells incubated for 48 hrs by sulforhodamine B assay
# Outline: (§1)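 NCI60 panel at the NCI Developmental Therapeutics Program. Only compounds active in the 10 µM screen went to dose-response testing. GI50, the concentration giving 50% of maximal inhibition of proliferation, and TGI, the concentration giving total growth inhibition, were derived from the dose-response curves.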
# COLO 205 = test: Growth inhibition of human COLO 205 cells assessed as cell growth at 0.01 uM incubated for 48 hrs by sulforhodamine B assay relative to control; conditions: read-out: Activity
# Outline: (§2)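 NCI Developmental Therapeutics Program NCI60 panel. Compounds that were active in the 10 µM one-dose screen went on to dose–response testing. Growth at each concentration is expressed relative to untreated control (100%). GI50 (concentration giving 50% of maximal inhibition of proliferation) and TGI (concentration giving total growth inhibition) were derived from the curves.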
# UO-31 [1] = test: Growth inhibition of human UO-31 cells assessed as cell growth at 100 uM incubated for 48 hrs by sulforhodamine B assay relative to control; conditions: read-out: Activity
# OVCAR-4 = test: Growth inhibition of human OVCAR-4 cells assessed as cell growth at 0.01 uM incubated for 48 hrs by sulforhodamine B assay relative to control; conditions: read-out: Activity
# CAKI-1 = test: Growth inhibition of human CAKI-1 cells assessed as cell growth at 0.1 uM incubated for 48 hrs by sulforhodamine B assay relative to control; conditions: read-out: Activity; outline: as §2
# MCF7 = test: Growth inhibition of human MCF7 cells assessed as cell growth at 0.01 uM incubated for 48 hrs by sulforhodamine B assay relative to control; conditions: read-out: Activity
# OVCAR-8 [2] = test: Growth inhibition of human OVCAR-8 cells assessed as cell growth at 0.01 uM incubated for 48 hrs by sulforhodamine B assay relative to control; conditions: read-out: Activity
# SN12C = test: Growth inhibition of human SN12C cells assessed as cell growth at 0.1 uM incubated for 48 hrs by sulforhodamine B assay relative to control; conditions: read-out: Activity
# M14 [3] = test: Growth inhibition of human M14 cells assessed as cell growth at 100 uM incubated for 48 hrs by sulforhodamine B assay relative to control; conditions: read-out: Activity
# U-251 = test: Growth inhibition of human U-251 cells assessed as cell growth at 100 uM incubated for 48 hrs by sulforhodamine B assay relative to control; conditions: read-out: Activity
# LOX IMVI = test: Growth inhibition of human LOX IMVI cells assessed as cell growth at 0.01 uM incubated for 48 hrs by sulforhodamine B assay relative to control; conditions: read-out: Activity
# OVCAR-3 [4] = test: Growth inhibition of human OVCAR-3 cells assessed as cell growth at 1 uM incubated for 48 hrs by sulforhodamine B assay relative to control; conditions: read-out: Activity
# NCI-H23 = test: Growth inhibition of human NCI-H23 cells assessed as cell growth at 0.1 uM incubated for 48 hrs by sulforhodamine B assay relative to control; conditions: read-out: Activity
# A549 = test: Growth inhibition of human A549/ATCC cells assessed as cell growth at 0.01 uM incubated for 48 hrs by sulforhodamine B assay relative to control; conditions: read-out: Activity; outline: as §2
# MDA-MB-468 = test: Growth inhibition of human MDA-MB-468 cells assessed as cell growth at 0.1 uM incubated for 48 hrs by sulforhodamine B assay relative to control; conditions: read-out: Activity
# T47D = test: Growth inhibition of human T47D cells assessed as cell growth at 0.1 uM incubated for 48 hrs by sulforhodamine B assay relative to control; conditions: read-out: Activity
# M14 [5] = test: Growth inhibition of human M14 cells assessed as cell growth at 0.1 uM incubated for 48 hrs by sulforhodamine B assay relative to control; conditions: read-out: Activity
# TK-10 = test: Growth inhibition of human TK-10 cells assessed as cell growth at 0.01 uM incubated for 48 hrs by sulforhodamine B assay relative to control; conditions: read-out: Activity
# UO-31 [6] = test: Growth inhibition of human UO-31 cells assessed as cell growth at 0.01 uM incubated for 48 hrs by sulforhodamine B assay relative to control; conditions: read-out: Activity
# OVCAR-5 = test: Growth inhibition of human OVCAR-5 cells assessed as cell growth at 1 uM incubated for 48 hrs by sulforhodamine B assay relative to control; conditions: read-out: Activity
# IGROV-1 [7] = test: Growth inhibition of human IGROV-1 cells assessed as cell growth at 0.01 uM incubated for 48 hrs by sulforhodamine B assay relative to control; conditions: read-out: Activity
# M14 [8] = test: Growth inhibition of human M14 cells assessed as cell growth at 1 uM incubated for 48 hrs by sulforhodamine B assay relative to control; conditions: read-out: Activity
# NCI-H460 = test: Growth inhibition of human NCI-H460 cells assessed as cell growth at 0.01 uM incubated for 48 hrs by sulforhodamine B assay relative to control; conditions: read-out: Activity
# UACC-257 = test: Growth inhibition of human UACC-257 cells assessed as cell growth at 0.1 uM incubated for 48 hrs by sulforhodamine B assay relative to control; conditions: read-out: Activity
# OVCAR-8 [9] = test: Growth inhibition of human OVCAR-8 cells assessed as cell growth at 0.1 uM incubated for 48 hrs by sulforhodamine B assay relative to control; conditions: read-out: Activity
# UACC-62 = test: Growth inhibition of human UACC-62 cells assessed as cell growth at 0.01 uM incubated for 48 hrs by sulforhodamine B assay relative to control; conditions: read-out: Activity
# OVCAR-3 [10] = test: Growth inhibition of human OVCAR-3 cells incubated for 48 hrs by sulforhodamine B assay; conditions: for CC50: read-out: LC50 (the source's name)
# Outline: (§3)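 NCI DTP 60-line human tumour panel. Dose-response curves were run only for ligands active in the initial 10 µM screen. GI50 (concentration giving 50% of maximal inhibition of proliferation) and TGI (concentration giving total growth inhibition) were derived from these curves.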
# MOLT-4 = test: Growth inhibition of human MOLT-4 cells assessed as cell growth at 0.01 uM incubated for 48 hrs by sulforhodamine B assay relative to control; conditions: read-out: Activity
# 786-0 = test: Growth inhibition of human 786-0 cells incubated for 48 hrs by sulforhodamine B assay; conditions: for CC50: read-out: LC50 (the source's name); outline: as §2
# HCT-116 = test: Growth inhibition of human HCT-116 cells assessed as cell growth at 100 uM incubated for 48 hrs by sulforhodamine B assay relative to control; conditions: read-out: Activity
# MDA-MB-435 = test: Growth inhibition of human MDA-MB-435 cells incubated for 48 hrs by sulforhodamine B assay; conditions: for CC50: read-out: LC50 (the source's name); outline: as §1
# SK-OV-3 = test: Growth inhibition of human SK-OV-3 cells incubated for 48 hrs by sulforhodamine B assay; conditions: for CC50: read-out: LC50 (the source's name); outline: as §3
# SR = test: Growth inhibition of human SR cells incubated for 48 hrs by sulforhodamine B assay; outline: as §3
# IGROV-1 [11] = test: Growth inhibition of human IGROV-1 cells assessed as cell growth at 100 uM incubated for 48 hrs by sulforhodamine B assay relative to control; conditions: read-out: Activity
# HT-29 = test: Growth inhibition of human HT-29 cells assessed as cell growth at 0.1 uM incubated for 48 hrs by sulforhodamine B assay relative to control; conditions: read-out: Activity
compound,measurement,setting,value
COc1cccc(NC(=O)c2sc3nc4c(cc3c2N)CN(Cc2ccccc2)CC4)c1,GI50,HOP-92,2.21 µM
same,LC50 (concentration killing 50% of the starting cells),HOP-92,> 100 µM
same,TGI,HOP-92,24.1 µM
same,growth at 0.01 µM,COLO 205,92%
same,growth at 100 µM,UO-31 [1],-23%
same,growth at 0.01 µM,OVCAR-4,86%
same,growth at 0.1 µM,CAKI-1,91%
same,growth at 0.01 µM,MCF7,88%
same,growth at 0.01 µM,OVCAR-8 [2],99%
same,growth at 0.1 µM,SN12C,93%
same,growth at 100 µM,M14 [3],-4%
same,growth at 100 µM,U-251,-54%
same,growth at 0.01 µM,LOX IMVI,97%
same,growth at 1 µM,OVCAR-3 [4],82%
same,growth at 0.1 µM,NCI-H23,101%
same,growth at 0.01 µM,A549,96%
same,growth at 0.1 µM,MDA-MB-468,89%
same,growth at 0.1 µM,T47D,94%
same,growth at 0.1 µM,M14 [5],95%
same,growth at 0.01 µM,TK-10,104%
same,growth at 0.01 µM,UO-31 [6],92%
same,growth at 1 µM,OVCAR-5,95%
same,growth at 0.01 µM,IGROV-1 [7],101%
same,growth at 1 µM,M14 [8],57%
same,growth at 0.01 µM,NCI-H460,101%
same,growth at 0.1 µM,UACC-257,91%
same,growth at 0.1 µM,OVCAR-8 [9],100%
same,growth at 0.01 µM,UACC-62,94%
same,GI50,OVCAR-3 [10],7.53 µM
same,TGI,OVCAR-3 [10],26.9 µM
same,CC50,OVCAR-3 [10],79.8 µM
same,growth at 0.01 µM,MOLT-4,102%
same,GI50,786-0,3.61 µM
same,TGI,786-0,20.8 µM
same,CC50,786-0,> 100 µM
same,growth at 100 µM,HCT-116,2%
same,GI50,MDA-MB-435,0.296 µM
same,TGI,MDA-MB-435,11 µM
same,CC50,MDA-MB-435,49 µM
same,GI50,SK-OV-3,2.78 µM
same,TGI,SK-OV-3,14 µM
same,CC50,SK-OV-3,62.5 µM
same,GI50,SR,0.453 µM
same,LC50,SR,> 100 µM
same,TGI,SR,47.7 µM
same,growth at 100 µM,IGROV-1 [11],4%
same,growth at 0.1 µM,HT-29,103%
Cc1cc(C)c(NC(=O)c2sc3nc4c(cc3c2N)CN(Cc2ccccc2)CC4)c(C)c1,GI50,HOP-92,0.877 µM
same,LC50 (concentration killing 50% of the starting cells),HOP-92,> 100 µM
same,TGI,HOP-92,42.6 µM
same,growth at 0.01 µM,COLO 205,94%
same,growth at 100 µM,UO-31 [1],-1%
same,growth at 0.01 µM,OVCAR-4,93%
same,growth at 0.1 µM,CAKI-1,90%
same,growth at 0.01 µM,MCF7,86%
same,growth at 0.01 µM,OVCAR-8 [2],101%
same,growth at 0.1 µM,SN12C,101%
same,growth at 100 µM,M14 [3],-18%
same,growth at 100 µM,U-251,-43%
same,growth at 0.01 µM,LOX IMVI,99%
same,growth at 1 µM,OVCAR-3 [4],76%
same,growth at 0.1 µM,NCI-H23,103%
same,growth at 0.01 µM,A549,96%
same,growth at 0.1 µM,MDA-MB-468,78%
same,growth at 0.1 µM,T47D,93%
same,growth at 0.1 µM,M14 [5],94%
same,growth at 0.01 µM,TK-10,103%
same,growth at 0.01 µM,UO-31 [6],91%
same,growth at 1 µM,OVCAR-5,97%
same,growth at 0.01 µM,IGROV-1 [7],101%
same,growth at 1 µM,M14 [8],78%
same,growth at 0.01 µM,NCI-H460,99%
same,growth at 0.1 µM,UACC-257,93%
same,growth at 0.1 µM,OVCAR-8 [9],97%
same,growth at 0.01 µM,UACC-62,101%
same,GI50,OVCAR-3 [10],2.32 µM
same,TGI,OVCAR-3 [10],12.6 µM
same,CC50,OVCAR-3 [10],> 100 µM
same,growth at 0.01 µM,MOLT-4,99%
same,GI50,786-0,3.48 µM
same,TGI,786-0,> 100 µM
same,CC50,786-0,> 100 µM
same,growth at 100 µM,HCT-116,-64%
same,GI50,MDA-MB-435,0.399 µM
same,TGI,MDA-MB-435,4.38 µM
same,CC50,MDA-MB-435,68.9 µM
same,GI50,SK-OV-3,5.35 µM
same,TGI,SK-OV-3,> 100 µM
same,CC50,SK-OV-3,> 100 µM
same,GI50,SR,1.83 µM
same,LC50,SR,> 100 µM
same,TGI,SR,10.7 µM
same,growth at 100 µM,IGROV-1 [11],5%
same,growth at 0.1 µM,HT-29,100%
